The values that follow come from the EternaBench riboswitch data.

For this data set, the system named is MS2 coat protein. The data set can be described thus: apparent Kd, MS2 coat protein; higher = weaker binding; RNA-MaP array; FMN 200 µM where present. A digest of the protocol:
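Green signal was scaled to red-channel RNA signal and control-cluster median Fmax, and the apparent Kd was taken as the median of filtered per-cluster binding-curve fits. The binding series used SNAP-549-labelled MS2 coat protein from 0.7 or 1.5 nM, doubling to 3 µM, on designs transcribed by stalled E. coli RNA polymerase on Illumina sequencing-chip clusters. Each series ran without and then with constant ligand in 100 mM Tris-HCl pH 7.5, 80 mM KCl, 4 mM MgCl2, BSA, DTT, yeast tRNA and Tween-20.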

Setting [1] is: designed as: OFF switch for flavin mononucleotide, no ligand.
Setting [2] is: ligand present: flavin mononucleotide, designed as: OFF switch for flavin mononucleotide.
The mark [3] stands for this setting: designed as: ON switch for flavin mononucleotide, no ligand.
Where [4] appears, read: ligand present: flavin mononucleotide, designed as: ON switch for flavin mononucleotide.

Usually apparent Kd stands for the concentration giving half-maximal binding under the conditions of the assay. With “UAUAUAUAGUAAGGAUAUGUAUUAUUUUUAUAAACAGAAGGUACUGACAUGAGGAUCACCCAUGUUUUAGUGUGGGCAUGUAGA”, the “apparent Kd” value is, setting by setting: under setting [1], 49.1 nM; under setting [2], 70.4 nM.
“AAUAAACAUGAGGAUCACCCAUGUCCCACCAGCCAAGGAUAUGGGCCCGCCGCACAGGUACCAGAAGGUGGCUGCC”: the “apparent Kd” value was 165 nM under setting [3] and 55.7 nM under setting [4].
In the case of “CGUAUGUCAGGAUAUGCGUAUGCCGCUCAGGGCGAGCGGCAGCAGAAGGGACAUGAGGAUCACCCAUGUUCGGG”, the “apparent Kd” value reads like this: under setting [1], 71.4 nM; under setting [2], 49.3 nM.
As to “ACAGGCUUCGAGAAGGACAUGAGGAUCACCCAUGUGCGUGUGAAGCAGCCGUGAGGCUGCAUCAUGUAGGAUAUCGGAGUCUGU”, the “apparent Kd” value under setting [1] stood at 63.8 nM and the “apparent Kd” value under setting [2] is 374 nM.
Consider “AAAAAAAAGCCCAAGGAUAUCCGGAUGAAGACAUGAGGAUCACCCAUGUGAAAAAAAAAAUAUGAGGAGAAGGUGGGAAAAAAAAA”, for which the “apparent Kd” value reads like this: under setting [3], 83.6 nM; under setting [4], 61.6 nM.
Consider “GAAUAACAUGAGGAUCACCCAUGUGAUUCGCAUGUAGGAUAUGGGCACGCGCCCGCGUGUCCAGAAGGACAGGCUA”, for which the “apparent Kd” value reads like this: under setting [3], 154 nM; under setting [4], 130 nM.
Regarding “CGCGAACAUGAGGAUCACCCAUGUGGGUGGAACGUAGGAUAUACGUAGGUCUUUAAUACAGUAGAAGGACGUUCGC”, the “apparent Kd” value is, setting by setting: under setting [3], 264 nM; under setting [4], 118 nM.
With “GUAGUACAUGAGGAUCACCCAUGUGUGGGCGCAUGAGGAUAUGUCCGUACCUGGCGUACGAUAGAAGGCAUGGUGC”, the “apparent Kd” value under setting [3] is 52.8 nM and the “apparent Kd” value under setting [4] was determined as 29.3 nM.
For “AACAGUCUAGAGGAUAUGCUGGAUUAAAAUCUGGCAGAAGGCUGGACAUGAGGAUCACCCAUGUAAAUACUACC”, the “apparent Kd” value under setting [1] was determined as 33.6 nM and the “apparent Kd” value under setting [2] came out at 162 nM.
The like results for “CUGUUAUAGGUCCAGAAUUACAACAUGAGGAUCACCCAUGUGCAGGAUAUCGAGUUAAUUUUCAACGAGAAGGGCAUAGUCACG” were, in that order, 35.9 nM and 67.6 nM.
“AUUAUACAUGAGGAUCACCCAUGUAAUUAAUUAAUUAAGAUCUAGGAUAUCAGCUCGAUUAGAGCUGAGAAGGAGAUCACAUGU”: the “apparent Kd” value is 29.9 nM under setting [3] and 18.7 nM under setting [4].
The corresponding values for “GAGCGAGGGACAGGAUAUGCGGCGAAACUCUCCGCAGAAGGGUCGACAUGAGGAUCACCCAUGUCCUUACGCUCCAAGUAGAGG” are 132 nM and 397 nM.
As for “GGAUAGGACAGAGGAUAUACGUGCUAGAGAUACUAGCAAAAUCUCCUCACAUGAGGAUCACCCAUGUAGAAGGCUGUCCUAUCG”, the “apparent Kd” value under setting [1] came out at 9.85 nM and the “apparent Kd” value under setting [2] was found to be 201 nM.
As to “AUCUUGAGAGGAUAUACAUGAGGAUCACCCAUGUUGCUAACACCAUGCGGUCAUUUGCGUAGAAGGCUCAUCCG”, the “apparent Kd” value is 26.2 nM under setting [1] and 104 nM under setting [2].
The corresponding values for “CAUGAGGUAGGAUAUACGAUAAUAUAGGGUAGAUAUAUAACACAUGAGGAUCACCCAUGUAGAAGGACCAGUAG” are 31.2 nM and 57.2 nM.
On to “CAAUUCCGAGGAUAUACAUGAGGAUCACCCAUGUCGGGCCUCAGCGUUUAGCGCCUCAGUAGAAGGCGGGUUUC”, for which the “apparent Kd” value by setting is: under setting [1], 28.3 nM; under setting [2], 34.8 nM.
Take “GGAAGACAAAGUCUUCCAAAUCGAACAUGAGGAUCACCCAUGUAGGAUAUGCUACUCAAAGAGUAGCAGAAGGACAUGUGCUUU”: the “apparent Kd” value under setting [1] is 40.1 nM and the “apparent Kd” value under setting [2] worked out at 193 nM.
The like results for “UUGUAACGAUUAGGAUAUUAUUAAUAGAACUUUAUGAUAUACAUGAGGAUCACCCAUGUUACUUUUAAGAAGGAAUCGUAUUAU” were, in that order, 24.4 nM and 18.3 nM.
For “AACGCGUCAGGAUAUGCCAUAAAUUACCUAGUACGACCAUAGCAGAAGGGACAUGAGGAUCACCCAUGUGGGUA”, the “apparent Kd” value runs as follows: under setting [1], 92 nM; under setting [2], 67.6 nM.
As to “GCAUUUAAUACAGGAUAUGUAAGUAUACAUUAGAUUGGUAUAGUCACAACAACAGAAGGGUAGAACAUGAGGAUCACCCAUGUA”, the “apparent Kd” value was 97.3 nM under setting [3] and 62.9 nM under setting [4].
Turning to “GUAGCAUUCUGAGGAUAUGGGUUCCGGAAACGGACAUGAGGAUCACCCAUGUGGCGAAAGCCAUACUAGAAGGCAGUAUGCUAC”, the “apparent Kd” value was determined as 77.9 nM under setting [3] and 7.46 nM under setting [4].
Take “ACAAGAUCAGGAUAUACAUGAGGAUCACCCAUGUUUAUCCAAAAGGGACUUUCUUUAUGUAGAAGGGAUCUUGU”: the “apparent Kd” value under setting [1] amounted to 16.8 nM and the “apparent Kd” value under setting [2] worked out at 32.3 nM.
As for “UAAUCGUUGCAGAAGGUUAUUAUUAUAACGUGACACUUAACAUGAGGAUCACCCAUGUUUUUGAUGAAGGAUAUGCAACGGUAG”, the “apparent Kd” value amounted to 8.04 nM under setting [1] and 7.71 nM under setting [2].
For “GCAGCAUAAAUUAUACAUGAGGAUCACCCAUGUUACAUGUGUAAGGAUAUUGAGGUUAUUAUUGGCAAGAAGGUACAAUGCUGC”, the “apparent Kd” value worked out at 15.2 nM under setting [3] and 8.57 nM under setting [4].
With “GACCUACAUGAGGAUCACCCAUGUCAGGAUAUUUAACCGAUGUCACCCAUCGGUCCUUAGAGAAGGGAUGUGGC”, the “apparent Kd” value is, setting by setting: under setting [1], 15 nM; under setting [2], 14.9 nM.
Turning to “GUGGACUACGUAGGAUAUGUAGGAUAUUCCUACAUGAGGAUCACCCAUGUUAGCAUGGAAGAAGGACAGAAGGACGUGGUCCAG”, the “apparent Kd” value was 1130 nM under setting [3] and 16 nM under setting [4].
“GUCAGCUCGUGAGGAUAUACAAUACUGCUUCGGCAGUGUAUUAAGAUCACAUGAGGAUCACCCAUGUAGAAGGCACGAGCUGAU”: the “apparent Kd” value runs as follows: under setting [1], 7.88 nM; under setting [2], 60.4 nM.
Consider “AAUCUGUCGGUAGGAUAUCAGUUUGGAGAGCCGACAUGAGGAUCACCCAUGUACAGAAUCAAGGGUGAGAAGGACCGGGUAGUU”, for which the “apparent Kd” value reads like this: under setting [3], 90.7 nM; under setting [4], 78.6 nM.
As for “CCAUCGUGUGUGAGGAUAUGCUGGUCCUUGGAUCAGCAGAAGGCACAUGAGGAUCACCCAUGUGAAUACGAUGG”, the “apparent Kd” value is 16.3 nM under setting [1] and 29.5 nM under setting [2].
Regarding “UUUAAUAUUAUAGGAUAUGGAUACGAUACGUAUCCAGAAGGGUGAUUAAACUAUAAUCUAUACAUGAGGAUCACCCAUGUUUAU”, the “apparent Kd” value is, setting by setting: under setting [3], 212 nM; under setting [4], 44.7 nM.
As for “GGAUGACAAAGUCAUCCAUUACGAACAUGAGGAUCACCCAUGUAGGAUAUGCUUCACAAAGUGAAGCAGAAGGACAUGUGUCUU”, the “apparent Kd” value turned out to be 30.2 nM under setting [1] and 154 nM under setting [2].
The like results for “AUGAGGUCAGGAUAUGCAUGGCGGGACUUGCGUCGUGGCGUGCAGAAGGGACAUGAGGAUCACCCAUGUGGAGG” were, in that order, 177 nM and 249 nM.
Regarding “GGAUGACAAAGUCAUCCUAAACGAACAUGAGGAUCACCCAUGUAGGAUAUGCUACACAAAGUGUAGCAGAAGGACAUGUGCCUU”, the “apparent Kd” value under setting [1] was determined as 37.1 nM and the “apparent Kd” value under setting [2] was 269 nM.
For “GCCUAACAUGAGGAUCACCCAUGUCGUGGGUUGUUAGGAUAUGGACCGCAAAACGCGGUACCAGAAGGAAUAGAAA”, the “apparent Kd” value worked out at 555 nM under setting [3] and 297 nM under setting [4].
Take “UUGUUCUGAGGAUAUACAUGAGGAUCACCCAUGUGUUUCUGCUUGGUGUCUUGCGAAUGUAGAAGGCUGUUCUC”: the “apparent Kd” value worked out at 37.5 nM under setting [1] and 40.2 nM under setting [2].
Take “AAUUGGAUCCAGAAGGCAUGGACGACCCGUCACAUUAACAUGAGGAUCACCCAUGUAAAAAUACAUGAGGAUAUGGAUCCUAAA”: the “apparent Kd” value stood at 41.3 nM under setting [3] and 7.43 nM under setting [4].
Regarding “GUCAGCUCGUGAGGAUAUAUAUUAACAUGAGGAUCACCCAUGUAAGAUCAGCUUCGGCAGUUAAUAUAGAAGGCACGAGCUGAC”, the “apparent Kd” value runs as follows: under setting [1], 168 nM; under setting [2], 188 nM.
The like results for “UAAAAUCAUGUAGGAUAUGCGUGGCGAAGCUAUGCAGAAGGACAUGAGGAUCACCCAUGUCUUACUGUGCGUACACAGUUAAAG” were, in that order, 16.7 nM and 79.5 nM.
Consider “UAGAUGGGAGGAUAUACGUAGAUACAGAUUCGUGUAGUGCUACAUGAGGAUCACCCAUGUAGAAGGCCCGUCUU”, for which the “apparent Kd” value stood at 13.6 nM under setting [1] and 22.9 nM under setting [2].
Consider “GACAUUGGCAAGAAGGCAAACAUGAGGAUCACCCAUGUUCUGCAUGUAUAUUGAGGAUAUUGCCAAUGUAUGUGGAUCACCCAA”, for which the “apparent Kd” value reads like this: under setting [1], 6.36 nM; under setting [2], 23.3 nM.
Regarding “GAUUAUAAGUAAGGAUAUGUAUAUGAAACAUCUACAGAAGGUACAUGAGGAUCACCCAUGUUCUUGCAGCGUGACUAUGUAAUC”, the “apparent Kd” value amounted to 24 nM under setting [1] and 27.9 nM under setting [2].
For the sequence “UCAUAAAUUCGAGGAUAUCGGUGAUAAAGAAGACGAGAAGGCGAUUAGAGAGAGAUGUUUAUAGACAUGAGGAUCACCCAUGUU”, the “apparent Kd” value under setting [3] amounted to 30 nM and the “apparent Kd” value under setting [4] is 24.8 nM.
On to “UCCUAGCUAGGAUAUACCCAGGGUUUGUUCUCUAACAAAACACAUGAGGAUCACCCAUGUAGAAGGAGCCGGGA”, for which the “apparent Kd” value is, setting by setting: under setting [1], 76.9 nM; under setting [2], 70.8 nM.
For “ACAUGAGACUUAGGAUAUGUUGUACCUACAUGUGACAUGAGGAUCACCCAUGUGGUAAGUAUGACACAGAAGGAAGAGAUAUGU”, the “apparent Kd” value is, setting by setting: under setting [3], 21.4 nM; under setting [4], 19.9 nM.
As for “CCAGCGUAUGUGAGGAUAUGCUGGUCCUUGGAUCAGCAGAAGGCACAUGAGGAUCACCCAUGUGAUGACGUUGG”, the “apparent Kd” value under setting [1] turned out to be 50.9 nM and the “apparent Kd” value under setting [2] was determined as 287 nM.
With “GGUGCAUAUGAGAAGGCGAUCAUGAAACAUGAUCGAGGAUAUCAUGUAAACAUGAGGAUCACCCAUGUAUGGGUAAAGUGCAUC”, the “apparent Kd” value by setting is: under setting [3], 444 nM; under setting [4], 27.1 nM.
Consider “GCAUGUAAGUAGAAGGGCAGAUAUUUUGAUACUGCAGGAUAUGCAGAAUCAUAUCCACAUGAUAACAUGAGGAUCACCCAUGUA”, for which the “apparent Kd” value turned out to be 32.7 nM under setting [1] and 25.6 nM under setting [2].
The like results for “UUGUGGGAGCAGGAUAUCUUAGUUUGGUUGUGUGGAGAAGGGCUGACAUGAGGAUCACCCAUGUGGUCCUAGAU” were, in that order, 24.1 nM and 29.5 nM.
